Data reported in ChEMBL document CHEMBL1150817, “Annomolin and annocherimolin, new cytotoxic annonaceous acetogenins from Annona cherimolia seeds” (J Nat Prod, 2001).
Values after ≈ are worked out from the molar mass of the structure shown.

Legend:
A549 = assay: Cytotoxicity against human A549 cells after 7 days by MTT assay; type: functional; settings: A549, 168 h, read-out: ED50 (the source's name)
Method in brief: (§1)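 Seven-day in vitro MTT assay run at the Purdue Cancer Center cell culture laboratory under standard protocols. Cell lines were A-549 lung carcinoma, MCF-7 breast carcinoma, HT-29 colon adenocarcinoma, A-498 kidney carcinoma, PC-3 prostate adenocarcinoma and MIA PaCa-2 pancreatic carcinoma. Adriamycin served as the positive control.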

HT-29 = assay: Cytotoxicity against human HT-29 cells after 7 days by MTT assay; type: functional; method in brief: as §1
MIA PaCa-2 = assay: Cytotoxicity against human MIAPaCa2 cells after 7 days by MTT assay; type: functional; settings: for EC50: Homo sapiens, MIA PaCa-2, 168 h, read-out: ED50 (the source's name); method in brief: as §1
MCF7 = assay: Cytotoxicity against human MCF7 cells after 7 days by MTT assay; type: functional; method in brief: as §1
PC-3 = assay: Cytotoxicity against human PC3 cells after 7 days by MTT assay; type: functional; settings: for EC50: Homo sapiens, PC-3, 168 h, read-out: ED50 (the source's name); method in brief: as §1
A498 = assay: Cytotoxicity against human A498 cells after 7 days by MTT assay; type: functional; settings: for EC50: Homo sapiens, A498, 168 h, read-out: ED50 (the source's name); method in brief: as §1
[1] = Toxicity to Artemia salina; type: organism-based; settings: in vivo
Method in brief: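 Brine shrimp lethality test (BST) on larvae, run routinely on extracts, fractions and isolated compounds during activity-directed fractionation.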

| SMILES | EC50 (A549) [µg/mL] | ED50 (HT-29) | EC50 (MIA PaCa-2) [µg/mL] | ED50 (MCF7) | ED50 (PC-3) [×10⁻⁶ ug/ml] | ED50 (A498) [×10⁻⁴ ug/ml] | LC50 [1] [ng/mL] | EC50 (HT-29; Homo sapiens, HT-29, 168 h, read-out: ED50 (the source's name)) [µg/mL] | EC50 (MCF7; Homo sapiens, MCF7, 168 h, read-out: ED50 (the source's name)) [µg/mL] | EC50 (PC-3) [µg/mL] | EC50 (A498) [µg/mL] | ED50 (MIA PaCa-2) [×10⁻⁵ ug/ml] |
| --- | --- | --- | --- | --- | --- | --- | --- | --- | --- | --- | --- | --- |
| CCCCCCCCCCCCCC[C@H](O)[C@@H]1CC[C@@H](CCCCC[C@@H](O)[C@H](O)CC[C@@H](O)CC2=C[C@H](C)OC2=O)O1 [ANNOMOLIN] | 2.37 (≈ 3.97 µM) | 8.92 ×10⁻⁵ ug/ml | 2.18 (≈ 3.65 µM) | 1.15 ×10⁻⁴ ug/ml | 5.39 | 6.88 | 9.4 (≈ 0.0157 µM) |  |  |  |  |  |
| COc1cccc2c1C(=O)c1c(O)c3c(c(O)c1C2=O)C[C@@](O)(C(=O)CO)C[C@@H]3O[C@H]1C[C@H](N)[C@H](O)[C@H](C)O1 [DOXORUBICIN] | 0.00113 (≈ 0.00208 µM) |  | 0.00262 (≈ 0.00482 µM) |  |  |  |  | 0.0128 (≈ 0.0235 µM) | 0.0182 (≈ 0.0335 µM) | 0.0502 (≈ 0.0924 µM) | 0.00226 (≈ 0.00416 µM) |  |
| CCCCCCCCCCCC/C=C\CC[C@@H](O)[C@H]1CC[C@H]([C@H](O)CCCC(O)CCCC[C@@H](O)CC2=C[C@H](C)OC2=O)O1 (stereo not given in full) [ANNOCHERIMOLIN] | 1.56 (≈ 2.5 µM) | 2.49 ×10⁻⁶ ug/ml |  | 4.06 ×10⁻⁶ ug/ml |  |  | 5.8 (≈ 0.00931 µM) |  |  | 1.02 (≈ 1.64 µM) | 0.153 (≈ 0.246 µM) | 1.2 |
